Reference: ChEMBL document CHEMBL3352362, “Discovery of a novel, first-in-class, orally bioavailable azaindole inhibitor (VX-787) of influenza PB2” (J Med Chem, 2014)
pEC50, pKi: −log10 of the molar value.

Experiments:
[1] = Antiviral activity against Influenza A virus A/Georgia/20/2006 infected in MDCK cells assessed as cell protection after 3 days by cytopathic effect assay; type: functional, cell-based, Influenza A virus (A/Georgia/20/2006(H1N1)); details: 72 h
How it was run: (§1)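 MDCK cells incubated with test compound and influenza A virus for 72 h (3-day CPE format). Cell viability read by an ATP end point. EC50 is the concentration giving 50% cell protection; mean of N = 3 or greater.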

Influenza A virus [2] = assay: Antiviral activity against Influenza A virus A/Puerto Rico/8/34 infected in MDCK cells assessed as cell protection after 3 days by cytopathic effect assay; type: functional, organism-based; details: A/Puerto Rico/8/1934(H1N1), 72 h; how it was run: as §1
[3] = Antiviral activity against Influenza A virus A/Texas/48/2009 infected in MDCK cells assessed as cell protection after 3 days by cytopathic effect assay; type: functional, cell-based, Influenza A virus (A/Texas/48/2009(H1N1)); details: 72 h; how it was run: as §1
[4] = Antiviral activity against Influenza A virus A/Mexico/4108/2009 infected in MDCK cells assessed as cell protection after 3 days by cytopathic effect assay; type: functional, cell-based, Influenza A virus (A/Mexico/4108/2009(H1N1)); details: 72 h; how it was run: as §1
[5] = Antiviral activity against Influenza A virus A/New York/18/2009 infected in MDCK cells assessed as cell protection after 3 days by cytopathic effect assay; type: functional, cell-based, Influenza A virus (A/New York/18/2009(H1N1)); details: 72 h; how it was run: as §1
[6] = Antiviral activity against Influenza A virus A/California/07/2009 infected in MDCK cells assessed as cell protection after 3 days by cytopathic effect assay; type: functional, cell-based, Influenza A virus (A/California/07/2009(H1N1)); details: 72 h; how it was run: as §1
[7] = AUC in mouse at 30 mg/kg; type: ADME, organism-based; design: dose 30 mg/kg; details: plasma
[8] = Half life in rat at 3 mg/kg, iv; type: ADME, organism-based; design: dose 3 mg/kg, route intravenous; details: in vivo
[9] = Cmax in mouse at 30 mg/kg; type: ADME, organism-based; design: dose 30 mg/kg; details: in vivo
[10] = Oral bioavailability in rat at 3 mg/kg; type: ADME, organism-based; details: in vivo
[11] = Inhibition of CYP450 (unknown origin) at > 30 uM; type: ADME; details: human
[12] = molecular target: T1, Adenosine receptor A1 (Homo sapiens) (UniProt P30542); assay: Inhibition of human adenosine A1 receptor at 10 uM relative to control
T1 sequence (whole entry): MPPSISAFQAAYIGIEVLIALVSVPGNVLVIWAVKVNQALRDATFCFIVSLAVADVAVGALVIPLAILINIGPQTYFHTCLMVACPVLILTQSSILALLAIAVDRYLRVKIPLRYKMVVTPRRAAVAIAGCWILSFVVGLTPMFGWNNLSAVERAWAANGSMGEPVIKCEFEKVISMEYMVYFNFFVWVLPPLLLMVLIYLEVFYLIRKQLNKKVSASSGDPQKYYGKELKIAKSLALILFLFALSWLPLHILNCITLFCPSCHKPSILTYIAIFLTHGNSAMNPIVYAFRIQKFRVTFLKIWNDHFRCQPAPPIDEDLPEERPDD
How it was run: (§2)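 Competitive binding panel of 68 receptors, ion channels and other targets, run at 10 μM compound; percent inhibition reported.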

Influenza A virus [13] = assay: Antiviral activity against Influenza A virus A/Puerto Rico/8/34 infected in BALB/c mouse assessed as body weight loss at 3 mg/kg bid treated after 48 hrs of infection for 10 days; type: functional; details: A/Puerto Rico/8/1934(H1N1)
How it was run: (§3)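 Male BALB/c mice, 8 per study, inoculated intranasally with mouse-adapted A/PR/8/34 at 5e3 TCID50/mouse. Twice-daily treatment began 48 h after infection. Survival and body weight were followed.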

[14] = Clearance in rat at 3 mg/kg, iv; type: ADME, organism-based; design: dose 3 mg/kg, route intravenous; details: in vivo
Influenza A virus [15] = assay: Antiviral activity against Influenza A virus A/Puerto Rico/8/34 infected in BALB/c mouse assessed as body weight loss at 1 mg/kg bid treated after 48 hrs of infection for 10 days; type: functional; details: A/Puerto Rico/8/1934(H1N1); how it was run: as §3
Influenza A virus [16] = assay: Antiviral activity against Influenza A virus A/Puerto Rico/8/34 infected in BALB/c mouse assessed as body weight loss at 10 mg/kg bid treated after 48 hrs of infection for 10 days; type: functional; details: A/Puerto Rico/8/1934(H1N1); how it was run: as §3
Influenza A virus [17] = assay: Antiviral activity against Influenza A virus A/Puerto Rico/8/34 infected in BALB/c mouse assessed as mouse survival at 1 to 10 mg/kg bid treated after 48 hrs of infection for 10 days; type: functional, A/Puerto Rico/8/1934(H1N1); details: dose mg/kg 1-10; how it was run: as §3
Influenza A virus [18] = assay: Antiviral activity against Influenza A virus A/Puerto Rico/8/34 infected in BALB/c mouse assessed as body weight loss at 30 mg/kg bid treated after 48 hrs of infection for 10 days; type: functional; details: A/Puerto Rico/8/1934(H1N1); how it was run: as §3
[19] = molecular target: Voltage-gated inwardly rectifying potassium channel KCNH2 (Homo sapiens, UniProt Q12809); assay: Inhibition of human ERG at > 30 uM relative to control
Chain of Voltage-gated inwardly rectifying potassium channel KCNH2 (Q12809 whole entry): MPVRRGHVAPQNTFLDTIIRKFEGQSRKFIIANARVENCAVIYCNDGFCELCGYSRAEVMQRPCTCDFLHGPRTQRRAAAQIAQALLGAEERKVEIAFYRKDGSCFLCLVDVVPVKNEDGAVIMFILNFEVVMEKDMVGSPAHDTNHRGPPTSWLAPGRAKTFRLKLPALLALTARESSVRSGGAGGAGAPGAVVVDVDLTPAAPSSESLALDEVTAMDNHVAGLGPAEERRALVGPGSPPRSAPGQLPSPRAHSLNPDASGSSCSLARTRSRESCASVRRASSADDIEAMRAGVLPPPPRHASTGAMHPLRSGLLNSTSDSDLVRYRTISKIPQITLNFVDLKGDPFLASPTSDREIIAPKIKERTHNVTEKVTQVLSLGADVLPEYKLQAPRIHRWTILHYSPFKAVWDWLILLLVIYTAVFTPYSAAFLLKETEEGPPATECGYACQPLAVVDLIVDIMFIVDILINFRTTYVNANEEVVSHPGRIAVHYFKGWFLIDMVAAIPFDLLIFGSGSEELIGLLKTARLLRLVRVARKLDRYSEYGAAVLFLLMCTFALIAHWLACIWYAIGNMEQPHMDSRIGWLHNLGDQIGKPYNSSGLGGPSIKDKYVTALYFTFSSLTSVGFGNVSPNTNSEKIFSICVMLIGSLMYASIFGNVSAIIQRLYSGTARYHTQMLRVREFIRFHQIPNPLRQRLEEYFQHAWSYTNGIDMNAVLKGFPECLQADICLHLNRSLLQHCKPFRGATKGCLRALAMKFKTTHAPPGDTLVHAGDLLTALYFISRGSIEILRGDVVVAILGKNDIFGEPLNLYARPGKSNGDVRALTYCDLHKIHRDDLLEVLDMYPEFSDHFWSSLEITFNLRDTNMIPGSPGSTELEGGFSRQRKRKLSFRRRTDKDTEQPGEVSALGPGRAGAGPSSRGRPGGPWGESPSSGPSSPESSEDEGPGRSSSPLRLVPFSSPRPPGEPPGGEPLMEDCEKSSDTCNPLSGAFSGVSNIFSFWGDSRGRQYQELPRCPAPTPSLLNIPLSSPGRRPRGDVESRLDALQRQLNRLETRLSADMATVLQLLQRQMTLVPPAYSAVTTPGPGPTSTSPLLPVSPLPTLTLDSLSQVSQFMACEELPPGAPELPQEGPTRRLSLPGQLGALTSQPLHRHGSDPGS
How it was run: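 hERG tested by manual patch clamp.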

[20] = Antiviral activity against Influenza A virus A/Viet Nam/1203/2004(H5N1) infected in MDCK cells assessed as cell protection after 3 days by cytopathic effect assay; type: functional, cell-based; details: 72 h; how it was run: as §1
[21] = Cmax in rat at 3 mg/kg, po; type: ADME, organism-based; design: dose 3 mg/kg, route oral; details: in vivo
[22] = molecular target: Glycogen synthase kinase-3 beta (Homo sapiens, UniProt P49841); assay: Inhibition of GSK3beta (unknown origin)
Chain of Glycogen synthase kinase-3 beta (P49841 whole entry): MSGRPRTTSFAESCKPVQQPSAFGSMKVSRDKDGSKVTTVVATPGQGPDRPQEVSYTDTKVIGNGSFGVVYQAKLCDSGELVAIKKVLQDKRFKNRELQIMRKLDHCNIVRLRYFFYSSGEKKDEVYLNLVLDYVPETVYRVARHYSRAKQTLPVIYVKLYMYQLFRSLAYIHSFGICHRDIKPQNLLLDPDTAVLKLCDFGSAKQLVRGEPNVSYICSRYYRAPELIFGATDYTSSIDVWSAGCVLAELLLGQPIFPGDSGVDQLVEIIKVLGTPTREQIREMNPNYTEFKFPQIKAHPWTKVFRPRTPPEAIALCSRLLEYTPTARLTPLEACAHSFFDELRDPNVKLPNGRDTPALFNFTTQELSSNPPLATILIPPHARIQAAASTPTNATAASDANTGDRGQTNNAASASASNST

[23] = molecular target: Adenosine receptor A2a (Homo sapiens) (UniProt P29274); assay: Inhibition of human adenosine A2A receptor at 10 uM relative to control; how it was run: as §2
Chain of Adenosine receptor A2a (Homo sapiens) (P29274 whole entry): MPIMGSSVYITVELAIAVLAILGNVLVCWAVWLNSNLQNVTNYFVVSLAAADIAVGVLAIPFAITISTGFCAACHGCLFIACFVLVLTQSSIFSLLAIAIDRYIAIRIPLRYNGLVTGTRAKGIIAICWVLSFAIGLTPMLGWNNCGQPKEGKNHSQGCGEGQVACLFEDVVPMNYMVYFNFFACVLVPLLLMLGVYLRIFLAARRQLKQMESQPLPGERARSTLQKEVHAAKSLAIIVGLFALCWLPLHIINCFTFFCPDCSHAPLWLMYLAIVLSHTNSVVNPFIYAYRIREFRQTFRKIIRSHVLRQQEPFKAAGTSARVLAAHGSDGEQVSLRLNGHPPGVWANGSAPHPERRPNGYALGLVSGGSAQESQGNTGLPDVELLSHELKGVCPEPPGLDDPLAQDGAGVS

[24] = AUC in rat at 3 mg/kg, po; type: ADME, organism-based; design: dose 3 mg/kg, route oral; details: plasma

With `NC12CC3CC(CC(C3)C1)C2` [AMANTADINE] as the compound, how does the pEC50 [1] read?
Its pEC50 is under 5.00.

And the pEC50 (Influenza A virus [2])?
Its pEC50 is under 5.00.

What about the pEC50 [3] of the same compound?
Its pEC50 is under 5.00.

What about the pEC50 [4] of the same compound?
The pEC50 was under 5.00.

What about the pEC50 [5] of the same compound?
Its pEC50 is under 5.00.

What about the pEC50 [6] of the same compound?
The pEC50 was under 5.00.

For `O=C(O)[C@H]1C2CCC(CC2)[C@@H]1Nc1nc(-c2c[nH]c3ncc(F)cc23)ncc1F` [PIMODIVIR], which AUC [7] is on record?
Its AUC is 22000 ng·h/mL.

And the pEC50 [1]?
Its pEC50 is 8.59.

What about the pEC50 (Influenza A virus [2]) of the same compound?
Its pEC50 is 9.49.

And the half-life [8]?
Its half-life is 3.5 h.

What about the Cmax [9] of the same compound?
The Cmax was 18000 ng/mL.

And the bioavailability [10]?
The bioavailability was 26%.

What about the “inhibition (INH)” value [11] of the same compound?
The value was “Not Active”.

What about the pEC50 [3] of the same compound?
Its pEC50 is 8.55.

What about the pEC50 [4] of the same compound?
Its pEC50 is 8.57.

And the inhibition [12]?
The inhibition was 96%.

And the inhibition in vivo at 3 mg/kg (Influenza A virus [13])?
Its inhibition in vivo at 3 mg/kg is 10.9%.

What about the clearance [14] of the same compound?
The clearance was 26 mL/min/kg.

What about the inhibition in vivo at 1 mg/kg (Influenza A virus [15]) of the same compound?
The inhibition in vivo at 1 mg/kg was 22.5%.

And the inhibition in vivo at 10 mg/kg (Influenza A virus [16])?
The inhibition in vivo at 10 mg/kg was 7.1%.

What about the pEC50 [5] of the same compound?
Its pEC50 is 9.23.

What about the Survival (Influenza A virus [17]) of the same compound?
Its Survival is 100%.

What about the inhibition in vivo at 30 mg/kg (Influenza A virus [18]) of the same compound?
Its inhibition in vivo at 30 mg/kg is 30%.

What about the “inhibition (INH)” value [19] of the same compound?
Its value is “Not Active”.

And the pEC50 [20]?
The pEC50 was over 9.82.

And the pEC50 [6]?
Its pEC50 is 8.74.

And the Cmax [21]?
The Cmax was 80 ng/mL.

And the pKi [22]?
Its pKi is 5.80.

What about the inhibition [23] of the same compound?
The inhibition was 62%.

What about the AUC [24] of the same compound?
Its AUC is 500 ng·h/mL.
